# Source: ChEMBL document CHEMBL2311478, “Macrolactonolides: a novel class of anti-inflammatory compounds” (Bioorg Med Chem, 2013)
# pEC50: −log10 of the molar value. Activity calls are given as the source filed them. No cut-off for these calls is given here.
# Key:
# Glucocorticoid receptor [1] = molecular target: T1, Glucocorticoid receptor (Homo sapiens, UniProt P04150); test: Displacement of [3H]-dexamethasone human glucocorticoid receptor alpha expressed in 293 MSR cells after 60 mins by scintillation counting; type: cell-based
# T1 sequence (P04150 whole entry): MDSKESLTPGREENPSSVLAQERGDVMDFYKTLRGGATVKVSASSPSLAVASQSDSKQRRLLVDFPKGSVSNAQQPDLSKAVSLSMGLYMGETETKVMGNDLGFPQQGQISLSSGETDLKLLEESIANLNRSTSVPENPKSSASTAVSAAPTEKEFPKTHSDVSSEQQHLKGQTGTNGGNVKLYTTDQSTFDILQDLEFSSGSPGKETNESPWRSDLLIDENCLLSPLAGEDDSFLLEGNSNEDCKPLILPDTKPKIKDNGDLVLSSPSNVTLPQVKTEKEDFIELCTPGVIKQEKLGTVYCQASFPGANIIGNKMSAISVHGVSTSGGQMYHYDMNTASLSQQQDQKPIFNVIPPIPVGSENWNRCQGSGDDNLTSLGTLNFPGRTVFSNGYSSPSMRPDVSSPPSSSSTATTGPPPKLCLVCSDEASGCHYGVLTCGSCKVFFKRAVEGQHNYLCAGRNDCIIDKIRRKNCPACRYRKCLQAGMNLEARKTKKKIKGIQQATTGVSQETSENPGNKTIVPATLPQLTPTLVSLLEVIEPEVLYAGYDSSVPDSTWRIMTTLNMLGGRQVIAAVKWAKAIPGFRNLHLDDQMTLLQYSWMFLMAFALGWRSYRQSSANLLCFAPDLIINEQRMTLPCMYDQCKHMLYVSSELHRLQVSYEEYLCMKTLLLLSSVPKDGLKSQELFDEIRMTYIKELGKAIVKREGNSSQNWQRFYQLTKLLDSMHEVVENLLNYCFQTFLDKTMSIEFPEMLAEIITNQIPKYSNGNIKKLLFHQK
# Glucocorticoid receptor [2] = molecular target: T1, Glucocorticoid receptor; test: Binding affinity to glucocorticoid receptor (unknown origin) by fluorescence polarization competitive binding assay
# [3] = Drug uptake in mouse J774A1 cells assessed as compound retention at 10 uM after 3 hrs by LC-MS/MS method; type: ADME, cell-based; details: j774.a1, 3 h
# Procedure, shortened: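 J774A.1 cells were loaded with 10 µM compound for 3 h in DMEM/25 mM Hepes, then incubated 3 h in fresh medium. Cells were washed, lysed in 0.5% Triton X-100 and analysed by LC–MS/MS. Retention is the percentage of the initially accumulated amount remaining. Triplicates, mean ± SD from one representative experiment.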
# [4] = Drug uptake in mouse J774A1 cells at 10 uM after 3 hrs by LC-MS/MS method; type: ADME, cell-based; details: j774.a1, 3 h
# Procedure, shortened: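 Uptake in J774A.1 macrophages seeded two days before at 2 × 10^5 cells/well. Cells were exposed to 10 µM compound for 3 h in DMEM/25 mM Hepes without supplements, washed with ice-cold PBS and lysed in 0.5% Triton X-100. Lysate was measured by LC–MS/MS, using a cell volume of 1.68 µL per 10^6 cells. Result is the I/E ratio, with E taken as 10 µM.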
# Rattus norvegicus [5] = test: Antiinflammatory activity against ovalbumin-induced airway allergic Brown-Norway rat model assessed as decrease of eosinophils in bronchoalveolar lavage fluid at 11 mg/kg administered intranasally as dry powder measured on day 29 after ovalbumin challenge (reference value: 53.1%); type: functional, Lung; set-up: scale not given: the % may be the effect or the level left
# Rattus norvegicus [6] = test: Antiinflammatory activity against ovalbumin-induced airway allergic Brown-Norway rat model assessed as decrease of neutrophils in bronchoalveolar lavage fluid at 11 mg/kg administered intranasally as dry powder measured on day 29 after ovalbumin challenge; type: functional, organism-based; set-up: dose 11 mg/kg
# Rattus norvegicus [7] = test: Antiinflammatory activity against ovalbumin-induced airway allergic Brown-Norway rat model assessed as decrease of macrophages in bronchoalveolar lavage fluid at 11 mg/kg administered intranasally as dry powder measured on day 29 after ovalbumin challenge; type: functional, organism-based; set-up: dose 11 mg/kg; details: Lung
SMILES,pEC50 (Glucocorticoid receptor [1]),pEC50 (Glucocorticoid receptor [2]),other results
"CC[C@H]1OC(=O)[C@H](C)[C@@H](O[C@H]2C[C@@](C)(OC)[C@@H](O)[C@H](C)O2)[C@H](C)[C@@H](O[C@@H]2O[C@H](C)C[C@H](N(C)C)[C@H]2O)[C@](C)(O)C[C@@H](C)CN(CCCNC(=O)[C@@]2(O)C(C)C[C@H]3[C@@H]4CCC5=CC(=O)C=C[C@]5(C)[C@@]4(Cl)[C@@H](O)C[C@@]32C)[C@H](C)[C@@H](O)[C@]1(C)O (single isomer, unassigned)",< 4.60,< 5.00,–
C[C@@H]1C[C@H]2[C@@H]3CCC4=CC(=O)C=C[C@]4(C)[C@@]3(F)[C@@H](O)C[C@]2(C)[C@H]1C(=O)CO [DESOXIMETASONE],–,–,Drug uptake [3]: Not Active; Drug uptake [4]: Not Active
CC[C@H]1OC(=O)[C@H](C)[C@@H](O[C@H]2C[C@@](C)(OC)[C@@H](O)[C@H](C)O2)[C@H](C)[C@@H](O[C@@H]2O[C@H](C)C[C@H](N(C)C)[C@H]2O)[C@](C)(O)C[C@@H](C)CN(CCCNC(=O)[C@@]2(O)[C@H](C)C[C@H]3[C@@H]4C[C@H](F)C5=CC(=O)C=C[C@]5(C)[C@@]4(F)[C@@H](O)C[C@@]32C)[C@H](C)[C@@H](O)[C@]1(C)O,< 4.60,6.04,–
CC[C@H]1OC(=O)[C@H](C)[C@@H](O)[C@H](C)[C@@H](O[C@@H]2O[C@H](C)C[C@H](N(C)C)[C@H]2O)[C@](C)(O)C[C@@H](C)CN(CCCNC(=O)[C@@]2(O)[C@H](C)C[C@H]3[C@@H]4C[C@H](F)C5=CC(=O)C=C[C@]5(C)[C@@]4(F)[C@@H](O)C[C@@]32C)[C@H](C)[C@@H](O)[C@]1(C)O,5.47,6.16,–
CC[C@H]1OC(=O)[C@H](C)[C@@H](O[C@H]2C[C@@](C)(OC)[C@@H](O)[C@H](C)O2)[C@H](C)[C@@H](O[C@@H]2O[C@H](C)C[C@H](N(C)C)[C@H]2O)[C@](C)(O)C[C@@H](C)CN(CCCNC(=O)[C@@]2(O)CC[C@H]3[C@@H]4CCC5=CC(=O)C=C[C@]5(C)[C@H]4[C@@H](O)C[C@@]32C)[C@H](C)[C@@H](O)[C@]1(C)O,< 4.60,< 5.00,–
C[C@@H]1C[C@H]2[C@@H]3CCC4=CC(=O)C=C[C@]4(C)[C@@]3(F)[C@@H](O)C[C@]2(C)[C@@]1(O)C(=O)CO [DEXAMETHASONE],–,–,Drug uptake [3]: Not Active; Drug uptake [4]: Not Active
CC[C@H]1OC(=O)[C@H](C)[C@@H](O)[C@H](C)[C@@H](O[C@@H]2O[C@H](C)C[C@H](N(C)C)[C@H]2O)[C@](C)(O)C[C@@H](C)CN(CCCNC(=O)[C@@]2(O)[C@H](C)C[C@H]3[C@@H]4C[C@H](F)C5=CC(=O)C=C[C@]5(C)[C@H]4[C@@H](O)C[C@@]32C)[C@H](C)[C@@H](O)[C@]1(C)O,5.23,6.26,–
CC[C@H]1OC(=O)[C@H](C)[C@@H](O)[C@H](C)[C@@H](O[C@@H]2O[C@H](C)C[C@H](N(C)C)[C@H]2O)[C@](C)(O)C[C@@H](C)CN(CCCNC(=O)[C@H]2[C@H](C)C[C@H]3[C@@H]4CCC5=CC(=O)C=C[C@]5(C)[C@@]4(F)[C@@H](O)C[C@@]32C)[C@H](C)[C@@H](O)[C@]1(C)O,< 4.60,5.55,–
CC[C@H]1OC(=O)[C@H](C)[C@@H](O)[C@H](C)[C@@H](O[C@@H]2O[C@H](C)C[C@H](N(C)C)[C@H]2O)[C@](C)(O)C[C@@H](C)CN(CCCNC(=O)[C@@]2(O)[C@H](C)C[C@H]3[C@@H]4CCC5=CC(=O)CC[C@]5(C)[C@H]4[C@@H](O)C[C@@]32C)[C@H](C)[C@@H](O)[C@]1(C)O,< 4.60,5.21,–
CC[C@H]1OC(=O)[C@H](C)[C@@H](O[C@H]2C[C@@](C)(OC)[C@@H](O)[C@H](C)O2)[C@H](C)[C@@H](O[C@@H]2O[C@H](C)C[C@H](N(C)C)[C@H]2O)[C@](C)(O)C[C@@H](C)CN(CCCNC(=O)[C@@]2(O)[C@H](C)C[C@H]3[C@@H]4CCC5=CC(=O)C=C[C@]5(C)[C@@]4(F)[C@@H](O)C[C@@]32C)[C@H](C)[C@@H](O)[C@]1(C)O,4.64,5.68,–
CC[C@H]1OC(=O)[C@H](C)[C@@H](O)[C@H](C)[C@@H](O[C@@H]2O[C@H](C)C[C@H](N(C)C)[C@H]2O)[C@](C)(O)C[C@@H](C)CN(CCCNC(=O)[C@@]2(O)[C@H](C)C[C@H]3[C@@H]4C[C@H](F)C5=CC(=O)C=C[C@]5(C)[C@@]4(Cl)[C@@H](O)C[C@@]32C)[C@H](C)[C@@H](O)[C@]1(C)O,5.77,6.46,–
CCC(=O)OCC(=O)[C@@]1(OC(=O)CC)[C@@H](C)C[C@H]2[C@@H]3CCC4=CC(=O)C=C[C@]4(C)[C@@]3(Cl)[C@@H](O)C[C@@]21C [BECLOMETHASONE DIPROPIONATE],–,–,Activity (Rattus norvegicus [5]): 43%; Activity (Rattus norvegicus [6]): inactive; Activity (Rattus norvegicus [7]): inactive
CC[C@H]1OC(=O)[C@H](C)[C@@H](O[C@H]2C[C@@](C)(OC)[C@@H](O)[C@H](C)O2)[C@H](C)[C@@H](O[C@@H]2O[C@H](C)C[C@H](N(C)C)[C@H]2O)[C@](C)(O)C[C@@H](C)CN(CCCNC(=O)[C@@]2(O)[C@H](C)C[C@H]3[C@@H]4C[C@H](F)C5=CC(=O)C=C[C@]5(C)[C@H]4[C@@H](O)C[C@@]32C)[C@H](C)[C@@H](O)[C@]1(C)O,< 4.60,5.84,–
CC[C@H]1OC(=O)[C@H](C)[C@@H](O[C@H]2C[C@@](C)(OC)[C@@H](O)[C@H](C)O2)[C@H](C)[C@@H](O[C@@H]2O[C@H](C)C[C@H](N(C)C)[C@H]2O)[C@](C)(O)C[C@@H](C)CN(CCCNC(=O)[C@@]2(O)CC[C@H]3[C@@H]4CCC5=CC(=O)CC[C@]5(C)[C@H]4[C@@H](O)C[C@@]32C)[C@H](C)[C@@H](O)[C@]1(C)O,< 4.60,< 5.00,–
CC[C@H]1OC(=O)[C@H](C)[C@@H](O[C@H]2C[C@@](C)(OC)[C@@H](O)[C@H](C)O2)[C@H](C)[C@@H](O[C@@H]2O[C@H](C)C[C@H](N(C)C)[C@H]2O)[C@](C)(O)C[C@@H](C)CN(CCCNC(=O)[C@H]2[C@H](C)C[C@H]3[C@@H]4C[C@H](F)C5=CC(=O)C=C[C@]5(C)[C@@]4(F)[C@@H](O)C[C@@]32C)[C@H](C)[C@@H](O)[C@]1(C)O,6.28,7.05,–
CC[C@H]1OC(=O)[C@H](C)[C@@H](O[C@H]2C[C@@](C)(OC)[C@@H](O)[C@H](C)O2)[C@H](C)[C@@H](O[C@@H]2O[C@H](C)C[C@H](N(C)C)[C@H]2O)[C@](C)(O)C[C@@H](C)CN(CCCNC(=O)[C@H]2CC[C@H]3[C@@H]4CCC5=CC(=O)CC[C@]5(C)[C@H]4[C@@H](O)C[C@]23C)[C@H](C)[C@@H](O)[C@]1(C)O,< 4.60,< 5.00,–
CC[C@H]1OC(=O)[C@H](C)[C@@H](O[C@H]2C[C@@](C)(OC)[C@@H](O)[C@H](C)O2)[C@H](C)[C@@H](O[C@@H]2O[C@H](C)C[C@H](N(C)C)[C@H]2O)[C@](C)(O)C[C@@H](C)CN(CCCNC(=O)[C@@]2(O)[C@H](C)C[C@H]3[C@@H]4C[C@H](F)C5=CC(=O)C=C[C@]5(C)[C@@]4(Cl)[C@@H](O)C[C@@]32C)[C@H](C)[C@@H](O)[C@]1(C)O,5.42,5.82,–
